Experimental data as given in ChEMBL document CHEMBL1240452, “Synthesis and toxicity towards normal and cancer cell lines of benzimidazolequinones containing fused aromatic rings and 2-aromatic ring substituents” (Eur J Med Chem, 2010).

Tests used:
Format in all cases: functional, cell-based
DU-145 = test: Cytotoxicity against human DU145 cells after 72 hrs by MTT assay; settings: DU-145, 72 h
In short: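 DU145 prostate cancer cells, grown in RPMI-1640 with 10% heat-inactivated FBS, penicillin-streptomycin and 2 mM L-glutamine, seeded at 2000 cells/well. Treated aerobically for 72 h at 37 °C, then incubated 3 h with MTT. Formazan dissolved in DMSO; A550 read against 690 nm reference. Viability as % of DMSO-only wells, mean of ≥3 independent experiments; IC50 from nonlinear regression of dose-response curves.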

[1] = Cytotoxicity against human GM00637 cells after 72 hrs by MTT assay; settings: GM00637, 72 h
In short: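 Normal human skin fibroblasts GM00637, seeded at 10,000 cells/well and exposed aerobically for 72 h at 37 °C. MTT added for a final 3 h; formazan crystals dissolved in DMSO; absorbance 550 nm with 690 nm reference. Viability relative to DMSO-only control, from at least three independent experiments; IC50 estimated by nonlinear regression of dose-response data.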

HeLa = test: Cytotoxicity against human HeLa cells after 72 hrs by MTT assay
In short: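 HeLa (CCL-2) cervical cancer cells, maintained in DMEM with 10% heat-inactivated FBS, penicillin-streptomycin, 2 mM L-glutamine and non-essential amino acids, plated at 1000 cells/well. Aerobic 72 h exposure at 37 °C, then 3 h MTT; formazan taken up in DMSO, read at 550/690 nm. Viability as % DMSO-only value, ≥3 independent experiments; IC50 by nonlinear regression.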

Compound `CC1Cn2c(nc3c2C(=O)C=CC3=O)-c2cccnc21` (stereo not drawn) has an IC50 (DU-145) of 700 nM, an IC50 [1] of 740 nM and an IC50 (HeLa) of 1510 nM.
Compound `CCn1c(-c2cccnc2)nc2c1C(=O)C=CC2=O` has an IC50 (DU-145) of 1270 nM, an IC50 [1] of 480 nM and an IC50 (HeLa) of 1500 nM.
Compound `CCn1c(-c2ccc3ccccc3c2)nc2c1C(=O)C=CC2=O` has an IC50 (DU-145) of 60 nM, an IC50 [1] of 40 nM and an IC50 (HeLa) of 70 nM.
In the case of `CCn1c(-c2ccccc2)nc2c1C(=O)C=CC2=O`, the IC50 (DU-145) is reported as 70 nM, the IC50 [1] is reported as 150 nM and the IC50 (HeLa) is reported as 180 nM.
In the case of `CC1Cn2c(nc3c2C(=O)C=CC3=O)-c2ccc3ccccc3c21` (stereo not drawn), the IC50 (DU-145) is reported as 780 nM, the IC50 [1] is reported as 2440 nM and the IC50 (HeLa) is reported as 1170 nM.
For `CC1Cn2c(nc3c2C(=O)C=CC3=O)-c2ccccc21` (stereo not drawn), the IC50 (DU-145) was 1090 nM, the IC50 [1] was 1650 nM and the IC50 (HeLa) was 1490 nM.
For `CC1Cn2c(nc3ccccc32)-c2ccc3ccccc3c21` (stereo not drawn), the IC50 [1] was > 10000 nM and the IC50 (HeLa) was > 10000 nM.
`CO[C@@]12[C@H](COC(N)=O)C3=C(C(=O)C(C)=C(N)C3=O)N1C[C@@H]1N[C@@H]12` [MITOMYCIN] gave an IC50 (DU-145) of 170 nM, an IC50 [1] of 460 nM and an IC50 (HeLa) of 270 nM.
